# Results from different studies.
# Target: G protein-coupled receptor kinase 4 (GRK4, Homo sapiens, UniProt P32298)
SMILES,effect on,mode,technique,concentration,measurement,result
CN1CCN(C(=O)c2ccc(NC(=O)Nc3ccc(N(C)c4ccnc(Nc5ccc(CS(C)(=O)=O)cc5)n4)cc3)cc2)CC1,binding,,,1 µM,remaining binding,4.5%
CCCCC(=O)Nc1ccc(-c2ccc3ncn(CCC)c(=O)c3c2)cn1,binding,,competition with immobilised ligand,0.5 µM,remaining binding,93%
C[C@]1(O)CCCN(c2nc(Nc3ccc(S(=O)(=O)N[C@H]4CC[C@H](CN5CCN(c6ccc(C7CCC(=O)NC7=O)cc6F)CC5)CC4)cc3F)ncc2C(F)(F)F)C1 (stereo partly drawn),binding,,competition with immobilised ligand,1 µM,remaining binding,87%
C1=C/COCc2cc(ccc2OCCN2CCCC2)Nc2nccc(n2)-c2cccc(c2)COC/1,binding,,,0.1 µM,remaining binding,13%
CC(C)S(=O)(=O)c1ccc2nccc(Nc3ccc4sc(C5CCCC5)nc4c3)c2c1,enzyme activity,inhibitor,,1 µM,activity vs control,112%
C=CC(=O)N1CCC([C@@H]2CCNc3c(C(N)=O)c(-c4ccc(Oc5ccccc5)cc4)nn32)CC1,enzyme activity,inhibitor,,1 µM,inhibition,8%
CNS(=O)(=O)c1ccc(Nc2ncc(C(F)(F)F)c(N3CCC[C@](C)(O)C3)n2)c(C)c1,binding,,competition with immobilised ligand,1 µM,remaining binding,100%
C=CC(=O)N1CCC[C@@H](n2nc(-c3ccc(Oc4ccccc4)cc3)c3c(N)ncnc32)C1,enzyme activity,inhibitor,,1 µM,inhibition,3%
Cc1ccc(NC(=O)c2ccnc(C(F)(F)F)c2)cc1-c1cc(OCCO)nc(N2CCOCC2)c1,binding,,,1 µM,remaining binding,99%
